Source: PubChem BioAssay (Sanford-Burnham Center for Chemical Genomics)
Only some compounds are listed: those with a hit (about 2.3% of all), similar ones and a draw of the others.
SUMO1 PPI mod: modulators of human SUMO1-mediated protein-protein interactions; P63165; SUMO1 binding to a labelled peptide, TR-FRET, 1 h; inhibition, % at 20 µM; actives 0.33% (n = 360,000); AID 602429; in the data active = inhibition above about 37%
Target sequence (P63165 whole entry, looked up): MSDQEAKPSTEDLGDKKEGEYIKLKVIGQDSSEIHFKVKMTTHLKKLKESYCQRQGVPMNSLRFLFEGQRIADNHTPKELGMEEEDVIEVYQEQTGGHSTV
LMPTP inh: blocks human LMPTP phosphatase; recombinant LMPTP-A, OMFP fluorogenic substrate, fluorescence intensity; inhibition, % at 20 µM; actives 0.22% (n = 360,000);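 active = compounds that cut the enzyme signal by at least half of the control window in the single-dose screen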;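 also: plate controls were DMSO wells with enzyme plus substrate for no effect and substrate without enzyme for full effect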
Target sequence (P24666 whole entry, looked up): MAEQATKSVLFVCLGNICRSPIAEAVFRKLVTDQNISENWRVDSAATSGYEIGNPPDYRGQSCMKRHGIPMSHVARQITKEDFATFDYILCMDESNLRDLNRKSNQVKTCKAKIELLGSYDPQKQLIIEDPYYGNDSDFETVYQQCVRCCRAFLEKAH
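Test system – LMPTP-A phosphatase enzyme · Quantity – 0.625 nM LMPTP-A final · Reagent – OMFP substrate, 400 µM final · Dosing – one test concentration per compound, 20 µM, with 3% DMSO overall · Timing – 50 min enzyme reaction at room temperature, protected from light · Detection – fluorescence intensity · Controls – substrate-only low control, DMSO enzyme-plus-substrate high control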
DNMT1 inh: blocks human DNA methyltransferase DNMT1; P26358; DNMT1 molecular beacon, Hinp1I cleavage, fluorescence; inhibition (reported as % activation of signal), % at 10 µM; actives 0.83% (n = 360,000); in the data active = inhibition above about 50%
STEP inh: inhibitors of human striatal-enriched phosphatase STEP. actives 0.25% (n = 360,000). inhibition, % at 20 µM. P54829. recombinant STEP, OMFP fluorogenic substrate, fluorescence;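 active = inhibition at 20 µM, scaled per plate between control wells, above about 37%, limit read from the data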;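 also: 0% = DMSO with enzyme and substrate and 100% = substrate only without enzyme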
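Assay system: isolated STEP enzyme / Timing: 20 min at room temperature, dark / Doses: 20 µM, 1% DMSO / Technique: fluorescence intensity, excitation 480 nm, emission 540 nm / Reagent: fluorogenic phosphatase substrate OMFP at 25 µM final / Measure: percent inhibition scaled to no-enzyme and uninhibited-enzyme controls, plate-pattern corrected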
Rpn11 inh: inhibitors of human proteasome Rpn11. human 26S proteasome, Ub4-pepOG fluorescence polarization; 20S core pre-blocked with epoxomicin. actives 0.59% (n = 360,000). inhibition, % at 20 µM. O00487;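 active = inhibition at 20 µM, scaled to each plate's controls, above about 33%, limit read from the data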
Target sequence (O00487 whole entry, looked up): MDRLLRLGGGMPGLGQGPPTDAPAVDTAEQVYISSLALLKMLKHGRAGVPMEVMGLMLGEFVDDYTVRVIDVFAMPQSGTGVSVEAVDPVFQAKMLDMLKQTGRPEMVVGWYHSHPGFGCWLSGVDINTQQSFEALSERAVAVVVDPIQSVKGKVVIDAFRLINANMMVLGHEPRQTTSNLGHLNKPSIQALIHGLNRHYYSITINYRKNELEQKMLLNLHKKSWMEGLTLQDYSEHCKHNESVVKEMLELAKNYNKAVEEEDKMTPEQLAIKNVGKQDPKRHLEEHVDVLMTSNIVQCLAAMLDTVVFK
Scp1 inh: Scp-1 (human) phosphatase inhibition | Q9GZU7 | actives 0.88% (n = 340,000) | inhibition, % at 20 µM | Recombinant Scp1, phosphopeptide, malachite green phosphate absorbance;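 active = inhibition above about 50% at 20 µM, limit read from the data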;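 also: plate controls were DMSO wells with enzyme for no effect and wells lacking enzyme for full effect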
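Times: enzyme reaction 45 min at room temperature, colour 5 min, stabilisation 30 min. Material: SCP-1 catalytic fragment, aa 76-261. Medium: Acidic Tris acetate buffer with magnesium and detergent. Signal: colorimetric free-phosphate detection, absorbance 630 nm. Read-out basis: % inhibition of SCP-1 phosphate liberation. Reagent: Phosphorylated 17-residue peptide substrate.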
An asterisk follows results filed as active; / = not tested or not shown; + = active, no number.

SMILES	SUMO1 PPI mod	LMPTP inh	DNMT1 inh	STEP inh	Rpn11 inh	Scp1 inh
C=CCN1C(=O)NC(=O)/C(=C/C=C/c2ccccc2)C1=O	-1.2	-0.2	0.0	-2.1	30.4	-2.9
O=c1c2ccccc2[se]n1-c1ccccc1	-7.4	0.1	-1.8	-2.6	-0.7	101.3*
CC1=CC(C)CC(C)OC(=O)CC(c2ccc(O)cc2)NC(=O)C(Cc2c(Br)[nH]c3ccccc23)N(C)C(=O)C(C)NC(=O)C(C)C1 (stereo not given)	-0.2	1.9	-15.2	-1.5	-13.6	-10.2
Cc1ccc(-n2c(C)cc(/C=C3/C(=O)NC(=O)N(Cc4ccco4)C3=O)c2C)cc1	0.9	2.2	41.2	1.9	4.1	8.7
CCOC(=O)c1c(C=O)c2ccccc2n1Cc1ccccc1	-3.2	2.4	-1.1	1.0	0.1	-19.0
O=C(O)CCC(=O)NCCC1=c2ccccc2=N/C1=C\c1c(O)n(Cc2ccc(F)cc2)c(=S)[nH]c1=O	23.3	-0.2	4.7	-1.7	32.2	91.9*
O=C(O)C1C(C(=O)O)C2(Cl)C(Cl)=C(Cl)C1(Cl)C2(Cl)Cl (stereo not given)	22.2	64.6*	27.8	10.2	-23.9	-15.2
O=C1NC(=O)C(=Cc2ccco2)C(=O)N1	8.3	11.4	81.7*	49.5*	-2.8	28.0
CCOc1cc(C=C2C(=O)NC(=O)NC2=O)ccc1OCC(=O)N1CCOCC1	-2.8	-0.8	-12.4	-3.0	0.2	-2.6
COc1ccc(-c2nc3ccccc3c(=O)n2-c2nccs2)cc1	41.6*	-1.2	-9.5	-5.2	4.3	-9.0
Clc1ccc(C(c2ccc(Cl)cc2)n2cc[n+](CC(OCc3ccc(Cl)cc3Cl)c3ccc(Cl)cc3Cl)c2)cc1 (stereo not given)	80.4*	32.0	-54.8	8.3	104.6*	-0.7
O=c1[nH]c(=S)n(Cc2ccco2)c(O)c1C=NCc1cccs1	5.6	65.4*	48.9	-0.3	-4.5	35.9
COc1ccc(CCC(=O)N2CCC3(CC2)OCCO3)cc1	2.6	-0.8	1.8	0.8	-2.0	-3.9
O=c1c2ccccc2nc(-c2ccccc2)n1-c1ccccc1	2.5	-1.6	1.5	-1.7	-4.2	-11.4
COCCCNC(=O)c1c(N)n(Cc2ccco2)c2nc3ccccc3nc12	-0.3	0.9	-16.6	-0.8	5.1	-13.6
CC1(C)C[C@H]2C=C(C=O)[C@]3(C=O)C[C@]3(C)[C@H]2C1	3.6	-0.8	9.6	-2.5	1.9	6.8
O=C1NC(=S)N(c2ccc(F)cc2)C(=O)/C1=C\c1ccoc1	75.1*	45.9	85.3*	42.5*	+	74.0*
COC(C)(C)CCCC(C)C/C=C/C(C)=C/C(=O)OC(C)C (stereo not given)	3.2	1.6	-1.3	4.4	0.3	-9.2
COC(=O)C1=C(c2cc3ccccc3s2)C[C@@H]2CC[C@H]1N2C(=O)NCc1ccc(F)cc1	-3.3	2.6	-4.0	0.0	1.1	-3.0
COc1ccc(OC)c(N2C(=O)/C(=C/c3ccco3)C(=O)NC2=S)c1	/	/	/	/	/	89.0*
N#CC(C#N)=NNc1ccc(S(N)(=O)=O)cc1	31.1	57.3*	46.4	2.1	16.4	12.4
CC1=C(C)CC2(CC1)C(=O)NC(=O)NC2=O	-2.3	-2.0	2.8	0.8	-4.9	-0.3
C[N+]1(C)C2CCC1CC(OC(=O)c1ccco1)C2 (stereo not given)	-0.5	-2.2	-0.3	-2.7	3.5	18.8
Cc1nc2ccccc2c(=O)n1-c1c(Cl)cccc1Cl	0.7	-1.4	0.9	-0.1	-3.0	/
Cc1cccc(C)c1-n1nnnc1C(C1CC1)N1CCC(n2c(=O)[nH]c3ccccc32)CC1 (stereo not given)	7.4	6.3	-5.0	-0.5	1.4	/
SMILES	SUMO1 PPI mod	LMPTP inh	DNMT1 inh	STEP inh	Rpn11 inh	Scp1 inh
CCOC(=O)c1cccc(C2=C(CNC(=O)c3nccs3)[C@H]3CC[C@@H](C2)N3Cc2ccccc2)c1	-3.4	-1.3	-2.7	-0.6	-6.0	/
Cc1ccc(OCCOc2cccc(C=C3C(=O)NC(=O)NC3=O)c2)c(C)c1	8.4	2.2	51.7*	1.6	7.5	-2.0
CCOC(=O)c1c(NS(=O)(=O)c2ccccc2)n(CCCOC)c2nc3ccccc3nc12	42.7*	10.6	38.0	-0.4	4.2	3.0
C[C@]12CCC3[C@@H](CC[C@@H]4C[C@H](O)CC[C@]34C)[C@@H]1CCC2=O (stereo not given in full)	3.3	-1.2	4.3	3.0	-8.9	-3.5
COCCCn1c(N)c(C(=O)OCCOC)c2nc3ccccc3nc21	34.0	1.5	26.7	0.7	-3.2	-9.3
COc1ccc(OC)c(N2C(=O)NC(=O)/C(=C/c3ccc([N+](=O)[O-])s3)C2=O)c1	47.2*	3.9	20.9	4.7	21.9	5.4
CCN1C[C@]2(COC)CC[C@H](OC)[C@@]34C5C[C@H]6C(=O)C5[C@](O)(C[C@H]6OC)[C@@](O)(C(OC)C23)[C@@H]14 (stereo not given in full)	4.6	-1.8	0.3	0.2	3.9	12.2
COC(=O)C1=C(c2cccc(OC)c2OC)C[C@@H]2CC[C@H]1N2C(=O)N1CCC(C)CC1	-0.3	-0.7	1.9	-0.5	8.3	-5.8
COc1ccc(-c2nc3ccccc3c(=O)n2-c2ccc(OC)cc2)cc1	5.0	-0.6	-0.7	4.5	-1.6	-7.1
O=C1NC(=O)C(=Cc2ccc(Sc3ccccc3)o2)C(=O)N1	-0.1	-0.8	12.2	1.4	3.7	17.1
CN1CCC(n2nccc2N)CC1	43.3*	-8.5	2.6	-1.0	1.3	-6.1
COC(=O)C1=C(c2ccc(C(C)=O)cc2)C[C@@H]2CC[C@H]1N2C(=O)N1CCCCC1	7.1	-0.5	0.0	-3.9	-3.4	-2.3
CC(C)COC(=O)N1Cc2ccccc2-n2nncc2C1	1.8	-0.8	2.1	1.3	3.2	/
COC(=O)C1=C(c2c(C)noc2C)C[C@@H]2CC[C@H]1N2C(=O)NCCO	3.5	-0.7	0.9	-1.0	-7.7	-2.3
Cc1c(C=C2C(=O)N(C)C(=S)N(C)C2=O)c2ccccc2n1CC(=O)NCC1CCCO1 (stereo not given)	-0.8	1.7	0.7	-1.1	42.7*	-8.3
Cc1ccccc1-n1c(O)c(/C=N/Nc2nc3c(c(=O)n(C)c(=O)n3C)n2C)c(=O)[nH]c1=S	8.3	1.6	-1.9	-1.4	22.2	-9.4
C=C1C(=O)O[C@@H]2C[C@@H](C)[C@@H]3C=CC(=O)[C@@]3(C)[C@@H](OC(=O)CC(=O)O[C@H]3[C@@H]4C(=C)C(=O)O[C@@H]4C[C@@H](C)[C@@H]4C=CC(=O)[C@]43C)[C@H]12	24.4	2.5	25.1	3.4	95.3*	32.5
CC(C)CNC(=O)c1c(N)n(Cc2ccc3c(c2)OCO3)c2nc3ccccc3nc12	45.9*	6.5	-19.5	-2.6	13.0	-5.0
